Assay results: ChEMBL document CHEMBL3108666, “Cytotoxic and protein kinase inhibiting nakijiquinones and nakijiquinols from the sponge Dactylospongia metachromia” (J Nat Prod, 2014)
Calls of active or inactive are those of the source. No cut-off for these calls is given here.

Tests used:
[1] = tested on: L5178Y; experiment: Cytotoxicity against mouse L5178Y cells assessed as growth inhibition by MTT assay; type: functional, cell-based
Outline: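 L5178Y mouse lymphoma cells; MTT microculture tetrazolium read-out, compared with untreated controls; media with 0.1% EGMME-DMSO as negative control; three independent experiments, each in triplicate.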

[2] = biological target: T1, ALK tyrosine kinase receptor (Homo sapiens, UniProt Q9UM73); experiment: Inhibition of recombinant ALK (unknown origin) assessed as incorporation of [gamma-33P]-ATP into substrate at 10 uM by radiometric assay
Outline: (§1)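 Radiometric 33PanQinase format: recombinant kinase incubated with [γ-33P]ATP plus unlabeled ATP and kinase substrate; substrate-incorporated label measured by FlashPlate counting; compounds screened at 10 μM each across a 16-kinase panel.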

[3] = biological target: T2, Proto-oncogene tyrosine-protein kinase Src (Homo sapiens, UniProt P12931); experiment: Inhibition of recombinant SRC (unknown origin) using casein as substrate assessed as incorporation of [gamma-33P]-ATP into substrate at 10 uM by radiometric assay; outline: as §1
[4] = biological target: T3, Insulin-like growth factor 1 receptor (Homo sapiens, UniProt P08069); experiment: Inhibition of recombinant IGF1R (unknown origin) using Poly (Glu,Tyr) 4:1 as substrate assessed as incorporation of [gamma-33P]-ATP into substrate at 10 uM by radiometric assay; outline: as §1
[5] = biological target: T4, Focal adhesion kinase 1 (Homo sapiens, UniProt Q05397); experiment: Inhibition of recombinant FAK (unknown origin) assessed as incorporation of [gamma-33P]-ATP into substrate at 10 uM by radiometric assay; outline: as §1
[6] = biological target: T5, Vascular endothelial growth factor receptor 2 (Homo sapiens, UniProt P35968); experiment: Inhibition of recombinant VEGFR2 (unknown origin) using poly(Glu,Tyr)4:1 as substrate assessed as incorporation of [gamma-33P]-ATP into substrate at 10 uM by radiometric assay; outline: as §1
[7] = biological target: Serine/threonine-protein kinase PLK1 (Homo sapiens, UniProt P53350); experiment: Inhibition of recombinant PLK1 (unknown origin) using casein as substrate assessed as incorporation of [gamma-33P]-ATP into substrate by radiometric assay
[8] = biological target: RAC-alpha serine/threonine-protein kinase (Homo sapiens, UniProt P31749); experiment: Inhibition of recombinant AKT1 (unknown origin) using GSK3 (14 to 27) as substrate assessed as incorporation of [gamma-33P]-ATP into substrate by radiometric assay; outline: as §1
[9] = biological target: Serine/threonine-protein kinase N1 (Homo sapiens, UniProt Q16512); experiment: Inhibition of recombinant PRK1 (unknown origin) using casein as substrate assessed as incorporation of [gamma-33P]-ATP into substrate by radiometric assay; outline: as §1
[10] = biological target: T6, NUAK family SNF1-like kinase 1 (Homo sapiens, UniProt O60285); experiment: Inhibition of recombinant ARK5 (unknown origin) assessed as incorporation of [gamma-33P]-ATP into substrate by radiometric assay; outline: as §1
T6 sequence (O60285 whole entry): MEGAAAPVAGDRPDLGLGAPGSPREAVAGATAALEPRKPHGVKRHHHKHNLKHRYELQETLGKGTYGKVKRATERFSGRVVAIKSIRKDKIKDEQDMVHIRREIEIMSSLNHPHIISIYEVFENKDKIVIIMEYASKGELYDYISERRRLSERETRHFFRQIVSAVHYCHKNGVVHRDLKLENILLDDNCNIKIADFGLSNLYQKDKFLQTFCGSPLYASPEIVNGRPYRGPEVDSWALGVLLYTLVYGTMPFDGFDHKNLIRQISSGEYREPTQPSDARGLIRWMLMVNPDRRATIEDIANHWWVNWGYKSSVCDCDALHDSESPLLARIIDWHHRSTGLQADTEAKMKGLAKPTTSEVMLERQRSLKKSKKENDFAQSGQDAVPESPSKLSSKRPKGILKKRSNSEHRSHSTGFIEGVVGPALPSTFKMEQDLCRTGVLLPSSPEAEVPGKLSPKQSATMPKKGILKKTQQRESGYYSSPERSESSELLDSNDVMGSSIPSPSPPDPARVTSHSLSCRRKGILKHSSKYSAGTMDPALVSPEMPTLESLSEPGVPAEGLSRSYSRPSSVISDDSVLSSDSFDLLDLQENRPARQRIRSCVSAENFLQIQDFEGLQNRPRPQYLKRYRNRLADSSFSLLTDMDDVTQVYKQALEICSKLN

[11] = biological target: T2, Proto-oncogene tyrosine-protein kinase Src; experiment: Inhibition of recombinant SRC (unknown origin) using casein as substrate assessed as incorporation of [gamma-33P]-ATP into substrate by radiometric assay
[12] = biological target: Serine/threonine-protein kinase pim-1 (Homo sapiens, UniProt P11309); experiment: Inhibition of recombinant PIM1 (unknown origin) assessed as incorporation of [gamma-33P]-ATP into substrate by radiometric assay; outline: as §1
[13] = biological target: Aurora kinase B (Homo sapiens, UniProt Q96GD4); experiment: Inhibition of recombinant aurora kinase B (unknown origin) using tetra(LRRWSLG) as substrate assessed as incorporation of [gamma-33P]-ATP into substrate by radiometric assay
[14] = biological target: Serine/threonine-protein kinase Nek6 (Homo sapiens, UniProt Q9HC98); experiment: Inhibition of recombinant NEK6 (unknown origin) assessed as incorporation of [gamma-33P]-ATP into substrate by radiometric assay; outline: as §1
[15] = biological target: Hepatocyte growth factor receptor (Homo sapiens, UniProt P08581); experiment: Inhibition of wild type MET (unknown origin) assessed as incorporation of [gamma-33P]-ATP into substrate by radiometric assay
[16] = biological target: Dual specificity mitogen-activated protein kinase kinase 1 (Homo sapiens, UniProt Q02750); experiment: Inhibition of wild type MEK1 (unknown origin) assessed as incorporation of [gamma-33P]-ATP into substrate by radiometric assay
[17] = biological target: T7, Tyrosine-protein kinase receptor UFO (Homo sapiens, UniProt P30530); experiment: Inhibition of recombinant AXL (unknown origin) assessed as incorporation of [gamma-33P]-ATP into substrate by radiometric assay
T7 sequence (P30530 whole entry): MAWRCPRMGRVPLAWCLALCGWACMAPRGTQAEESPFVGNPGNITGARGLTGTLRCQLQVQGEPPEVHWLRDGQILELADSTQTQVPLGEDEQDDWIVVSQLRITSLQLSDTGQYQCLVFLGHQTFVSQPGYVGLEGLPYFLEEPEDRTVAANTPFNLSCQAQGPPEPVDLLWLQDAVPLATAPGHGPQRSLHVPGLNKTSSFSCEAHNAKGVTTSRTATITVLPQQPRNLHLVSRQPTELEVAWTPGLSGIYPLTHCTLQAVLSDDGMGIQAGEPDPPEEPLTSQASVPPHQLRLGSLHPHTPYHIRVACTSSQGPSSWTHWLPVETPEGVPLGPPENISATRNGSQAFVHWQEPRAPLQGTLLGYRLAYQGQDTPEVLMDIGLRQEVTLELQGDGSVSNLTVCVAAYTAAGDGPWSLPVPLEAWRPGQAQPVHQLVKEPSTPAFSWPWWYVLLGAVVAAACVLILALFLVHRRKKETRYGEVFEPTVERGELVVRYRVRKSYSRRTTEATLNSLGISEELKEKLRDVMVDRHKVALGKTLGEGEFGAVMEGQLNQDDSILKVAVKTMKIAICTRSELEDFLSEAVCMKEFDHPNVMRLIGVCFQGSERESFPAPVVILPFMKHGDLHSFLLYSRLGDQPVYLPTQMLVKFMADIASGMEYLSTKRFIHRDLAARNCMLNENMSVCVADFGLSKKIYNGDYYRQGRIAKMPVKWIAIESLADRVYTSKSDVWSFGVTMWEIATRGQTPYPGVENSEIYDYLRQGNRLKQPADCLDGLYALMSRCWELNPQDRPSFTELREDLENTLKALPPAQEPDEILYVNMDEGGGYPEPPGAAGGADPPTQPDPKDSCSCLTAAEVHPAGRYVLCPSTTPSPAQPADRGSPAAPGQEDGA

[18] = biological target: T8, Serine/threonine-protein kinase Nek2 (Homo sapiens, UniProt P51955); experiment: Inhibition of recombinant NEK2 (unknown origin) assessed as incorporation of [gamma-33P]-ATP into substrate by radiometric assay
T8 sequence (P51955 whole entry): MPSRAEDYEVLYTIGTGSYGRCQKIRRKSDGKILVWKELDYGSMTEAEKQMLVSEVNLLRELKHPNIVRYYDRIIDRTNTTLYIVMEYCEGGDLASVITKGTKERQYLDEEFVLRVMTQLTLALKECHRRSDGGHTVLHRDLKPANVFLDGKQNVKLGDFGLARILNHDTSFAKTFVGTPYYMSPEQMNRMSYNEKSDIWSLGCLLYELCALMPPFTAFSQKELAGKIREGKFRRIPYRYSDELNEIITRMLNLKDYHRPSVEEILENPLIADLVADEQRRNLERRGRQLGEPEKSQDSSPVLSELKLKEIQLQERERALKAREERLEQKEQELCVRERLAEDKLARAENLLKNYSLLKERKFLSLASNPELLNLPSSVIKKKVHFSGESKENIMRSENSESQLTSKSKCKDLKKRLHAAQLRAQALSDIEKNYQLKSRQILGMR

[19] = biological target: T3, Insulin-like growth factor 1 receptor; experiment: Inhibition of recombinant IGF1R (unknown origin) using Poly (Glu,Tyr) 4:1 as substrate assessed as incorporation of [gamma-33P]-ATP into substrate by radiometric assay
[20] = biological target: T4, Focal adhesion kinase 1; experiment: Inhibition of recombinant FAK (unknown origin) assessed as incorporation of [gamma-33P]-ATP into substrate by radiometric assay; outline: as §1
Target sequence in this assay (Q05397 whole entry): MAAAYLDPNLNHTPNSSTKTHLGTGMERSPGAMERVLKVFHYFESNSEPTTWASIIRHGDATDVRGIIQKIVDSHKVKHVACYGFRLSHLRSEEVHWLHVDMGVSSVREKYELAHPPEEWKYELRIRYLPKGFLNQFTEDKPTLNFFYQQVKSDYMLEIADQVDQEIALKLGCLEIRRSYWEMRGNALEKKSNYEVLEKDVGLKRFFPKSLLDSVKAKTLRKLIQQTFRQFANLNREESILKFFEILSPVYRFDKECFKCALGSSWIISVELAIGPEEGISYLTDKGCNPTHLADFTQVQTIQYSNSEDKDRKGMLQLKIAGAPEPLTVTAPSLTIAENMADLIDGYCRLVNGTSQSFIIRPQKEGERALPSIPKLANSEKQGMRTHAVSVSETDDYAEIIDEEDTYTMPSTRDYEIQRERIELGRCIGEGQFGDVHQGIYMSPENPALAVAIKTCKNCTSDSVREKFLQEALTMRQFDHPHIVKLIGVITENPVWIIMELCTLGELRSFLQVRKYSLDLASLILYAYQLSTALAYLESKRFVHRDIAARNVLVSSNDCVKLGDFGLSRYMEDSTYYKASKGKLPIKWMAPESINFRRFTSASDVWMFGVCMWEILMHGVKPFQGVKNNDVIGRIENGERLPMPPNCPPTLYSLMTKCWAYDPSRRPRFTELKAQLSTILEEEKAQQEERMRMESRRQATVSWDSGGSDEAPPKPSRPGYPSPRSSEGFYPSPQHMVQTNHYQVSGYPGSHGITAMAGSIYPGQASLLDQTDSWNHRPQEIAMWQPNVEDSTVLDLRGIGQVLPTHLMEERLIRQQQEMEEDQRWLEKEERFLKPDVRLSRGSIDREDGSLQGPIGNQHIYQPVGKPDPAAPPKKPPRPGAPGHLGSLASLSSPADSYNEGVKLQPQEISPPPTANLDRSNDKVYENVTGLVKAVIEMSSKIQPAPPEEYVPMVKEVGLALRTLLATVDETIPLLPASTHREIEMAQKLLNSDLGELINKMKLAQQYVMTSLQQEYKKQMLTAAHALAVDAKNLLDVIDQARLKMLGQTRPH

[21] = biological target: T5, Vascular endothelial growth factor receptor 2; experiment: Inhibition of recombinant VEGFR2 (unknown origin) using poly(Glu,Tyr)4:1 as substrate assessed as incorporation of [gamma-33P]-ATP into substrate by radiometric assay; outline: as §1
[22] = biological target: T1, ALK tyrosine kinase receptor; experiment: Inhibition of recombinant ALK (unknown origin) assessed as incorporation of [gamma-33P]-ATP into substrate by radiometric assay
Target sequence in this assay (Q9UM73 whole entry): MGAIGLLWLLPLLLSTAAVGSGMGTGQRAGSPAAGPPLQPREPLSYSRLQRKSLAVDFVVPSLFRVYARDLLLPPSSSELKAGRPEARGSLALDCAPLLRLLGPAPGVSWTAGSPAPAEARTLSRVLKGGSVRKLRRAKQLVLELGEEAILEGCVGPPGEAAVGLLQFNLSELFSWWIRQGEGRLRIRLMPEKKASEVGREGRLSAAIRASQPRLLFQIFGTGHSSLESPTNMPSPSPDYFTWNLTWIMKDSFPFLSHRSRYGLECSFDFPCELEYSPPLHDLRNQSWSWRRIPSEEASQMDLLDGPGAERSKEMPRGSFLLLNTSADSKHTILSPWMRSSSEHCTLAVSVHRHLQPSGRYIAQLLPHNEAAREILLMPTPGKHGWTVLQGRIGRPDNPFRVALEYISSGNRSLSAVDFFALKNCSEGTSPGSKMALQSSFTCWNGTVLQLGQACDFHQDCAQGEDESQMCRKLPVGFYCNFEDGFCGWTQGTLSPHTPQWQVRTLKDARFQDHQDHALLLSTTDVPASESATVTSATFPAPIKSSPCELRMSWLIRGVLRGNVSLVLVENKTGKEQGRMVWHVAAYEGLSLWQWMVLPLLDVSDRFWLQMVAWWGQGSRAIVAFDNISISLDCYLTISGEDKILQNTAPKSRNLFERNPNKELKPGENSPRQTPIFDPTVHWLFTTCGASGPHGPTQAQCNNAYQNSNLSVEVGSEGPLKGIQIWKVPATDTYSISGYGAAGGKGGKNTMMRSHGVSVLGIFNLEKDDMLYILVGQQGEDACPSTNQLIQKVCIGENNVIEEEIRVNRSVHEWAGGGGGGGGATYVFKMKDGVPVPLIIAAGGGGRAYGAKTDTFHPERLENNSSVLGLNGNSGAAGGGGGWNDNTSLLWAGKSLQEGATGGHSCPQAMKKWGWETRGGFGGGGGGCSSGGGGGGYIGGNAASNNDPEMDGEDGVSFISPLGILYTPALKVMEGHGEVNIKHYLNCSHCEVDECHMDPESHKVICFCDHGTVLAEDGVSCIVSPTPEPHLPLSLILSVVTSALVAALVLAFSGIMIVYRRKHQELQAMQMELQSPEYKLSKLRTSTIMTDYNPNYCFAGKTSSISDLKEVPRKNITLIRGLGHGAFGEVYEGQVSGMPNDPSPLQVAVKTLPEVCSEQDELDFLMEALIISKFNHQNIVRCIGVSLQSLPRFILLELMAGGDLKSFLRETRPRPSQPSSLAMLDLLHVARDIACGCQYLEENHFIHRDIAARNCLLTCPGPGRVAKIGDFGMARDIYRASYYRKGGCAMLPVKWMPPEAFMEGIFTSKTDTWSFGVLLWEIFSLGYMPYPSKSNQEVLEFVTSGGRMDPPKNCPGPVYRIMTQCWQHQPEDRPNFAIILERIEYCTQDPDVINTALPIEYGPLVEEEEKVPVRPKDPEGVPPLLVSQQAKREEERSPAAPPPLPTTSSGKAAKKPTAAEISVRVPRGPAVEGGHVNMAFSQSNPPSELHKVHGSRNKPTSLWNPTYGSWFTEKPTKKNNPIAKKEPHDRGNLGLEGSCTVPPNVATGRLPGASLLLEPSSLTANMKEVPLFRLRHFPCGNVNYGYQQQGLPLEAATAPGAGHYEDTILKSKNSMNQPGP

Chain of Dual specificity mitogen-activated protein kinase kinase 1 (Q02750 whole entry): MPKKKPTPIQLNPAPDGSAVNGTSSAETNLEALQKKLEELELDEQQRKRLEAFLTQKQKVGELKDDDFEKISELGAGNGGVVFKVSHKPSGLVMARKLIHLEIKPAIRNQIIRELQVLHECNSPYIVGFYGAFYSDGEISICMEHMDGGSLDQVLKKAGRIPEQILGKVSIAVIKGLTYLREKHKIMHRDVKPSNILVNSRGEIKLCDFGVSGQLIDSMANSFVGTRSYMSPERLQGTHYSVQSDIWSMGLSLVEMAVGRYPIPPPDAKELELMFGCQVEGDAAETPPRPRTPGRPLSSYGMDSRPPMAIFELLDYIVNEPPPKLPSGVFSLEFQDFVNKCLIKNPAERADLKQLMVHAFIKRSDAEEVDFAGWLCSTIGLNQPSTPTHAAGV
Chain of RAC-alpha serine/threonine-protein kinase (P31749 whole entry): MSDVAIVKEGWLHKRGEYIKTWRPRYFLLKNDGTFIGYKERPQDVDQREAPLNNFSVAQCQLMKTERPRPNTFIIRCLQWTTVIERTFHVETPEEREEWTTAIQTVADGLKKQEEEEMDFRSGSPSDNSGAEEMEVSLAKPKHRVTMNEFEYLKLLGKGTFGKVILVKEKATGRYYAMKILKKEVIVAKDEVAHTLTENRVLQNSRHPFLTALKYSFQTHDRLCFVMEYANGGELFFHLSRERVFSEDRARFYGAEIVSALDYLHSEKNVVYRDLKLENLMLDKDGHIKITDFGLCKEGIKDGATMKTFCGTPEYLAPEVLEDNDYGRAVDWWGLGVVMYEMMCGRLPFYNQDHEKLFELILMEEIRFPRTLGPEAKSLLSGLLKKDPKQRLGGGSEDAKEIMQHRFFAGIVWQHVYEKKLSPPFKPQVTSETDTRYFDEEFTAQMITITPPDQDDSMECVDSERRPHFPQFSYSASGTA
T5 sequence (P35968 whole entry): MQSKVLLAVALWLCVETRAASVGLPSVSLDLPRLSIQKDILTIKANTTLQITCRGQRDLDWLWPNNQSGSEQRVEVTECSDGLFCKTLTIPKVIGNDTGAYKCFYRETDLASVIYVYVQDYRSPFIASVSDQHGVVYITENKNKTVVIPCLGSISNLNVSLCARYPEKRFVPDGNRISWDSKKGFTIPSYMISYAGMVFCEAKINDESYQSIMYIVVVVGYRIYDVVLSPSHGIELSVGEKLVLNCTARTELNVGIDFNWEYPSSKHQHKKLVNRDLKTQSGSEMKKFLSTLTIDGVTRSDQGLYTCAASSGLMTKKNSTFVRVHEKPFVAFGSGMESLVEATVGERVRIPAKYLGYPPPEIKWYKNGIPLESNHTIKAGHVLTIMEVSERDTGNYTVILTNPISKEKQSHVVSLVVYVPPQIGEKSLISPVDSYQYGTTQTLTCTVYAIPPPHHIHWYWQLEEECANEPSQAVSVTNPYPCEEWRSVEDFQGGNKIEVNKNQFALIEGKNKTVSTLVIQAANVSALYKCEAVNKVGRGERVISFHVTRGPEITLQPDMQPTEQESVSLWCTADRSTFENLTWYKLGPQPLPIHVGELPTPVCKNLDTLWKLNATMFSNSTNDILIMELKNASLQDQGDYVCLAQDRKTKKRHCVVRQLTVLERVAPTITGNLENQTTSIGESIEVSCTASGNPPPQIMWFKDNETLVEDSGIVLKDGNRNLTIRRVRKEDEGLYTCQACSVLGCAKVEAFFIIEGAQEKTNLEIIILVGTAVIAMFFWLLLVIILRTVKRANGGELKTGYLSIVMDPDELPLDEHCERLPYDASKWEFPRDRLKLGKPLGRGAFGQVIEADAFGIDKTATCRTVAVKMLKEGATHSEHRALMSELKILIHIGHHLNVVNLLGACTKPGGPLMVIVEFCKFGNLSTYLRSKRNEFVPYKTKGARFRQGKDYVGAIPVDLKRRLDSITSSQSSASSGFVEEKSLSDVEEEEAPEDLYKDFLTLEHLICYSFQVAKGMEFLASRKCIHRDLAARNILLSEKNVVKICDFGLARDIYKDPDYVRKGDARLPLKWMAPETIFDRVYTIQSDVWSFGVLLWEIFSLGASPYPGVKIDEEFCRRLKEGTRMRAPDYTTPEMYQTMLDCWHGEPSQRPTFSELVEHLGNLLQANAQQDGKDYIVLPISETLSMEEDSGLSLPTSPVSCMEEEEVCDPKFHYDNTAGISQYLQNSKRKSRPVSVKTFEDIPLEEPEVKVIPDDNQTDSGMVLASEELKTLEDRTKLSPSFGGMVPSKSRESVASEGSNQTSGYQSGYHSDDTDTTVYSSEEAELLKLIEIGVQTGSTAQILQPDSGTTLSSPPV

Structure (SMILES) | IC50 [1] [µM] | inhibition [2] | inhibition [3] | inhibition [4] | inhibition [5] | inhibition [6] | IC50 [7] [µM] | IC50 [8] [µM] | IC50 [9] [µM] | IC50 [10] [µM] | IC50 [11] [µM] | IC50 [12] [µM] | IC50 [13] [µM] | IC50 [14] [µM] | IC50 [15] [µM] | IC50 [16] [µM] | IC50 [17] [µM] | IC50 [18] [µM] | IC50 [19] [µM] | IC50 [20] [µM] | other results
CC1=CCC[C@H]2[C@](C)(CC3=C(O)C(=O)C=C(NCCc4ccccc4)C3=O)[C@@H](C)CC[C@@]12C | 1.1 | Active | Active | Active | Active | Active | – | – | – | – | – | – | – | – | – | – | – | – | – | – | –
COC(=O)c1cc(O)c(O)c(C[C@]2(C)[C@@H](C)CC[C@@]3(C)C(C)=CCC[C@@H]23)c1 | > 10 | – | – | – | – | – | 21.7 | 48.4 | > 100 | 29.4 | 8.62 | 20.3 | 3.89 | 7.72 | 3.12 | > 100 | 13.1 | 14.7 | 11.8 | 4.56 | IC50 [21]: 4.81 µM; IC50 [22]: 2.19 µM
CSCCCNC1=CC(=O)C(O)=C(C[C@]2(C)[C@@H](C)CC[C@@]3(C)C(C)=CCC[C@@H]23)C1=O | 1.8 | Active | Active | Active | Active | Active | – | – | – | – | – | – | – | – | – | – | – | – | – | – | –
CC1=CCC[C@H]2[C@](C)(CC3=C(O)C(=O)C=C(NCCC(C)C)C3=O)[C@@H](C)CC[C@@]12C | 1.3 | – | – | – | – | – | 100 | 73.2 | > 100 | > 100 | 2.2 | 62.6 | 61 | 90.8 | 40.3 | > 100 | > 100 | 29.9 | 1.94 | 3.03 | IC50 [21]: 2.22 µM; IC50 [22]: 0.97 µM
COc1cc2nc(C)oc2c(C[C@]2(C)[C@@H](C)CC[C@@]3(C)C(C)=CCC[C@@H]23)c1O | > 10 | – | – | – | – | – | > 100 | > 100 | > 100 | > 100 | 19.7 | > 100 | > 100 | > 100 | > 100 | > 100 | 14.7 | > 100 | 3.31 | 7.78 | IC50 [21]: 3.66 µM; IC50 [22]: 3.38 µM
CC1=CCC[C@H]2[C@](C)(CC3=C(O)C(=O)C=C(NCCc4ccc(O)cc4)C3=O)[C@@H](C)CC[C@@]12C | 1.7 | Active | Active | Active | Active | Active | – | – | – | – | – | – | – | – | – | – | – | – | – | – | –
CC1=CCC[C@H]2[C@](C)(CC3=C(O)C(=O)C=C(NCCc4c[nH]c5ccccc45)C3=O)[C@@H](C)CC[C@@]12C | 3.7 | Active | Active | Active | Active | Active | – | – | – | – | – | – | – | – | – | – | – | – | – | – | –
CC1=CCC[C@H]2[C@](C)(Cc3c4oc(C)nc4cc4nc(C)oc34)[C@@H](C)CC[C@@]12C | > 10 | Active | – | Active | Active | – | – | – | – | – | – | – | – | – | – | – | – | – | – | – | –
